Experiments:
[1] = target: T1, Protein-glutamine gamma-glutamyltransferase K (Homo sapiens) (UniProt P22735); assay: Irreversible inhibition of human TG1 using Cbz-Glu-(gamma-p-nitrophenylester)Gly (AL5) as substrate assessed as substrate hydrolysis by measuring observed binding constant incubated for 100 mins by colorimetric assay
T1 sequence (whole entry): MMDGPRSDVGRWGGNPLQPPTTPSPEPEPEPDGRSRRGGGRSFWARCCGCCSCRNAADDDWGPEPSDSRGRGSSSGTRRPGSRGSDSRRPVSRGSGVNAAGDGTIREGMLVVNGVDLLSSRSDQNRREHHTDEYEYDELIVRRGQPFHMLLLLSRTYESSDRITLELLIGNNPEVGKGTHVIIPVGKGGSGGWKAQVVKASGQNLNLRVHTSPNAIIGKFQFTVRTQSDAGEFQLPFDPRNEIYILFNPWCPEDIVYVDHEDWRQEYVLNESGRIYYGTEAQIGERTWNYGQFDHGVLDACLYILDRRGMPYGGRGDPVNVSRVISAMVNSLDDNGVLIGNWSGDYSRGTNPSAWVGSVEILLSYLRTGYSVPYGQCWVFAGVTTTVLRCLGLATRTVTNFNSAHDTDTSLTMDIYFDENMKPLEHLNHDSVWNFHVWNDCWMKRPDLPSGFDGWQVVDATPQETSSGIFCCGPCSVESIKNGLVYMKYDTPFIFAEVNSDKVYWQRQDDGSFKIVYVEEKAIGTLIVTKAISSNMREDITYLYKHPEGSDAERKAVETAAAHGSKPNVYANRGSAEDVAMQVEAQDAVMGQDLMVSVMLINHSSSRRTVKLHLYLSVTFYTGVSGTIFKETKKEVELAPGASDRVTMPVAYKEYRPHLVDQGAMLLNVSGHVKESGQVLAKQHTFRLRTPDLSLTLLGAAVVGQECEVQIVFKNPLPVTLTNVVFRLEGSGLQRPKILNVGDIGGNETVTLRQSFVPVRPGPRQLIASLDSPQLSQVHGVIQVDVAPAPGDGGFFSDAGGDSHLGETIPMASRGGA

[2] = target: T2, Protein-glutamine gamma-glutamyltransferase (Homo sapiens) (UniProt P21980); assay: Irreversible inhibition of human TG2 using Cbz-Glu-(gamma-p-nitrophenylester)Gly (AL5) as substrate assessed as substrate hydrolysis by measuring observed binding constant incubated for 20 mins by colorimetric assay
T2 sequence (whole entry): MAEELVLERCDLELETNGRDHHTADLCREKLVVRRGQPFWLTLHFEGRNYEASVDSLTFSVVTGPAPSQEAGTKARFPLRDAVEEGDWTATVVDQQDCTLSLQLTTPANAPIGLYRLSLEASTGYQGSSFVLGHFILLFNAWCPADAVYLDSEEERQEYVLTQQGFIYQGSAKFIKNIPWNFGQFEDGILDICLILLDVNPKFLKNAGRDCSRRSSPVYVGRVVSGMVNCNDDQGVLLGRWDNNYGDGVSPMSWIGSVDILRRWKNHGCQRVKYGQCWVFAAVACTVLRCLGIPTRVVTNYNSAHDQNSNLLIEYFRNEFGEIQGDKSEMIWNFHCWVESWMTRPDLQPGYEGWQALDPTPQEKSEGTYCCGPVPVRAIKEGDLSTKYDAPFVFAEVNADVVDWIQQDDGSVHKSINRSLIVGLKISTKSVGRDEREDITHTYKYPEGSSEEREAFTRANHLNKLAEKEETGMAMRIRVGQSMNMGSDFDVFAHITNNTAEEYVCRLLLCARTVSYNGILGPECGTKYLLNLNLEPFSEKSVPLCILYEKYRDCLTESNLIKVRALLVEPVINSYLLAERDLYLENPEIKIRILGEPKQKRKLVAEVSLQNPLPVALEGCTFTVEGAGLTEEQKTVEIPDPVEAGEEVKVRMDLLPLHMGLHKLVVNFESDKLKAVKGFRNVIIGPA

[3] = Metabolic stability in human whole blood assessed as drug degradation measured upto 120 mins by LC-MS/ms analysis; format: ADME, tissue-based; conditions: 2 h
Summary of the method: (§1)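 Pooled human whole blood (K3-EDTA) was spiked to 1 or 5 μM compound. Aliquots taken at 0, 15, 30, 60 and 120 min were quenched in acetonitrile with 0.1% formic acid and internal standard, then analysed by LC-MS/MS. Percent parent remaining is the peak-area ratio versus T = 0; half-life comes from an exponential decay fit.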

[4] = Metabolic stability in human whole blood assessed as half-life at 1 to 5 uM measured upto 120 mins by LC-MS/MS analysis; format: ADME, tissue-based; conditions: dose 1-5 µM; summary of the method: as §1
[5] = GSH reactivity in aqueous buffer assessed as GSH adduct formation by measuring corrected intrinsic second order rate constant (K2 corrected) by HPLC analysis; format: physicochemical
Summary of the method: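 GSH stock diluted to final 15 mM in aqueous buffer (pH 8.0 used, 7.4 too slow), reaction started with inhibitor at final 0.5 mM, 2% v/v DMSO. Incubated at 22 °C and aliquots taken over at least 5–6 half-lives. HPLC with UV 214/254 nm tracked adduct growth and inhibitor loss, fitted mono-exponentially to give pseudo-first-order kobs. kobs was divided by [thiol] and then by the thiolate fraction (pKa 8.7) to give kcorr2. Run in duplicate.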

[6] = Metabolic stability in pooled cryopreserved human hepatocytes assessed as half-life at 1 uM measured upto 120 mins by LC-MS/MS analysis; format: ADME, cell-based, Hepatocyte
Summary of the method: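 Samples were taken at 0, 5, 15, 30, 60 and 120 min, acetonitrile-quenched with internal standard, and analysed by LC-MS/MS. Half-life came from exponential decay of the parent/IS ratio relative to T = 0.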

[7] = target: T3, Coagulation factor XIII A chain (Homo sapiens) (UniProt P00488); assay: Irreversible inhibition of human factor XIIIa using peptidic FRET-quenched probe A101 as substrate assessed as observed binding constant by fluorescence based assay
T3 sequence (whole entry): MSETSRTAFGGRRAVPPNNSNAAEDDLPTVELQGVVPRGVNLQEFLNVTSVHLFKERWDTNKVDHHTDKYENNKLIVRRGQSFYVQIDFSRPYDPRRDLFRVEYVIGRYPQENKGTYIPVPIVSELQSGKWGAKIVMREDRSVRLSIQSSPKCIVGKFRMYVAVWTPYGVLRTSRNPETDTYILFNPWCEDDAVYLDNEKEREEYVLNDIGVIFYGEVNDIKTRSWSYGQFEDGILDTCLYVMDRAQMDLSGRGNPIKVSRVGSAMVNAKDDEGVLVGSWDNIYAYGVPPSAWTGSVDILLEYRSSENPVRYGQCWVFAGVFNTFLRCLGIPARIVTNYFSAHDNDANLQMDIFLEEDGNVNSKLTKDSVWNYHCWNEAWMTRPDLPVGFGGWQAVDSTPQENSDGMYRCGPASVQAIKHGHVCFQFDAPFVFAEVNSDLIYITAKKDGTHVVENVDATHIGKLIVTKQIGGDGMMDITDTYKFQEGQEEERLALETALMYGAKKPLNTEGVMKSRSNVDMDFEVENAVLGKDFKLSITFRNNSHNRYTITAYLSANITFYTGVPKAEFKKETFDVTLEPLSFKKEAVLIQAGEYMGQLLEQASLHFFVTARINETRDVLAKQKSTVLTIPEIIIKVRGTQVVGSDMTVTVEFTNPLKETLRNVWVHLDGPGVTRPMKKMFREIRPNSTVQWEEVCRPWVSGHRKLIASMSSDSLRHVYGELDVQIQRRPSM

| K [1] [min⁻¹] | K [2] [min⁻¹] | Stability [3] | half-life at up to 5 µM [4] [h] | K [5] | half-life at 1 µM [6] [h] | K [7] [min⁻¹] | Compound |
| --- | --- | --- | --- | --- | --- | --- | --- |
| 0.018 | 0.537 | Stable | > 2 | 1.48 10^-3/M/min | > 2 | 0.013 | O=C(CCl)NCC(=O)N1CCN(C(=O)C23CC4CC(CC(C4)C2)C3)CC1 |
| 0.023 | 0.5 | Stable | > 2 | 0.079 10^-3/M/min | > 2 | 0.051 | C=CC(=O)NCC(=O)N1CCN(C(=O)C23CC4CC(CC(C4)C2)C3)CC1 |

Source: ChEMBL document CHEMBL5230175, “The war on hTG2: warhead optimization in small molecule human tissue transglutaminase inhibitors” (RSC Med Chem, 2023)
